Source: PubChem
Only a selection was taken, and hits are over-represented in it overall.
UPR CHOP act = apoptotic UPR (CHOP) activation; hit rate 0.34% among 330,000; AID 449763; activation, % at 10 µM; CHO-CHOP luciferase reporter, luminescence; percent of tunicamycin response over DMSO baseline;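 active means at 10 µM dose, activation of 40% or more, normalized to positive control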;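 further: 100% = tunicamycin at 10 µg/mL and 0% = DMSO alone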
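Test system: CHO CHOP reporter cells. Input: 500 CHO-CHOP cells per well. Medium: F12 with 10% FBS. Technique: luciferase luminescence. Measure: percent activation relative to tunicamycin control. Dosing: 10 µM compound, 0.5% DMSO. Timing: 16-18 h cell attachment, then 6 h compound exposure, 37 °C.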
XBP1 UPR activ = activators of adaptive arm of unfolded protein response (XBP1). CHO-XBP1 luciferase reporter, IRE1-XBP1 UPR activation, luminescence; percent of tunicamycin response, DMSO as zero. activation, % at 20 µM. hit rate 0.33% among 330,000. AID 463104;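 active means versus positive control, 20 µM dose yields 30% or more activation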;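 further: 100% = tunicamycin at 10 µg/mL and 0% = DMSO only wells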
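Assay system: CHO-XBP1 luciferase reporter cells; Schedule: 6 h treatment, 37 °C; Detection: glow luminescence from Steady-Glo reagent; Benchmarks: high control tunicamycin 10 µg/mL final, low control DMSO vehicle only.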
V-ATPase pHluor = regulators of yeast V-ATPase proton transport; S. cerevisiae, pHLuorin cytosolic pH fluorescence; response, % at 10 µM; hit rate 0.37% among 350,000; AID 504577; in the data active means response mostly above about 7.3%, no sharp cut-off; inactive means mostly below about 5.4%; further: actives read high
Tb MetRS inh = blocks T. brucei methionyl-tRNA synthetase activity. purified T. brucei MetRS, ATP depletion, Kinase-Glo luminescence. inhibition, % at 11.9 µM. hit rate 0.4% among 360,000. AID 624268;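 active means inhibition above a per-plate cutoff of the control wells' mean inhibition plus 3 SD, cut at about 5.5% in these data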;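 further: 0% = DMSO wells median and 100% = median of wells with control inhibitor compound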
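assay system = parasite MetRS enzyme | timing = 15 min preincubation, 2 h reaction, all 25 °C | evaluation = percent inhibition relative to median high and low control wells | medium = HEPES buffer containing pyrophosphatase, BSA, spermine, DTT | compound = single dose, 11.9 µM final nominal, 0.9% final DMSO | detection = Kinase-Glo luminescence, ATP depletion format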
CHOP inhibitor = CHOP inhibition in unfolded protein response | CHO-K1 CHOP-promoter luciferase, tunicamycin-induced, 15-18 h | inhibition, % at 10 µM | hit rate 3.8% among 220,000;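 active means compounds that reduced the stress-induced luciferase reporter signal by more than about 70% of percent inhibition, limit read from the data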;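 further: 0% = tunicamycin plus vehicle and 100% = wells without tunicamycin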
Numbers without * were called inactive.

`CCOC(=O)CNc1nc(Cl)nc(Nc2ccc(C)cc2)n1` gave UPR CHOP act 0.9, XBP1 UPR activ -0.5, V-ATPase pHluor 0.3, Tb MetRS inh -0.2 and CHOP inhibitor 70.0*.
CC(Nc1ccc(Br)cn1)c1cc(Cl)ccc1O (stereo not drawn) was read as V-ATPase pHluor 4.0, Tb MetRS inh 0.6 and CHOP inhibitor 77.0*.
For Cc1ccc(C)c(N2CCN(CC3CC=CCC3)CC2)c1 (stereo not drawn) the results were UPR CHOP act -0.4, XBP1 UPR activ -0.2, V-ATPase pHluor -0.8, Tb MetRS inh -0.1 and CHOP inhibitor 71.8*.
N#CC(C(=S)Nc1ccccc1)c1nc2ccccc2[nH]1 (stereo not drawn) was read as UPR CHOP act 38.4, XBP1 UPR activ 8.2, V-ATPase pHluor -2.6, Tb MetRS inh -0.8 and CHOP inhibitor -138.9.
COc1cc(CNc2ccc(O)cc2)cc(Br)c1OCc1ccccc1F was read as UPR CHOP act 4.3, XBP1 UPR activ -1.0, V-ATPase pHluor -4.4, Tb MetRS inh 0.2 and CHOP inhibitor 87.1*.
`CCc1nc(Nc2ccccc2)c2oc3ccccc3c2n1` gave UPR CHOP act -1.8, XBP1 UPR activ 2.3, V-ATPase pHluor -3.3, Tb MetRS inh 0.2 and CHOP inhibitor 72.1*.
Cc1cccc(N2CCN(C(=O)c3cn(C)c(=O)c4c3c3ccccc3n4C)CC2)c1C was read as UPR CHOP act -1.9, XBP1 UPR activ -0.9, V-ATPase pHluor 2.5, Tb MetRS inh -0.7 and CHOP inhibitor 40.0.
`O=C(/C=C/c1c[nH]c2ccccc12)c1cccc2ccccc12` gave UPR CHOP act 2.7, XBP1 UPR activ 1.2, V-ATPase pHluor -0.7, Tb MetRS inh -0.2 and CHOP inhibitor 87.0*.
Screening O=S(=O)(c1ccc(N2CCC(c3ccc(Cl)cc3)=N2)cc1)N(CCO)CCO returned UPR CHOP act 1.5, XBP1 UPR activ 3.9, V-ATPase pHluor -4.9, Tb MetRS inh -1.1 and CHOP inhibitor 15.1.
Screening COc1ccc(/C=c2\s/c(=C/C(=O)c3ccc(C)cc3)[nH]c2=O)cc1OC returned UPR CHOP act 3.0, XBP1 UPR activ 1.0, V-ATPase pHluor -0.8, Tb MetRS inh -0.3 and CHOP inhibitor 99.7*.
For O=C(Nc1cccc2c1CCCC2)c1ccc(Cl)c([N+](=O)[O-])c1 the results were UPR CHOP act 1.4, XBP1 UPR activ -4.0, V-ATPase pHluor -0.8, Tb MetRS inh -0.3 and CHOP inhibitor 20.6.
`O=C(O)C(C=C(Cl)Cl)N1CCOCC1` (stereo not drawn) gave V-ATPase pHluor -1.2 and Tb MetRS inh -0.1.
For CCOc1ccc2nc(SCC(=O)c3ccccc3)sc2c1 the results were UPR CHOP act 1.8, XBP1 UPR activ 4.8, V-ATPase pHluor 0.0, Tb MetRS inh -0.5 and CHOP inhibitor 93.5*.
CCOc1cccc(-c2nc(C(N)=O)c3[nH]c(=O)n(-c4cccc(Cl)c4)c3n2)c1O was read as UPR CHOP act 0.7, XBP1 UPR activ 2.6, V-ATPase pHluor 3.0, Tb MetRS inh 0.3 and CHOP inhibitor 94.6*.
CN(C)CCN(Cc1ccccc1)C(=O)c1[nH]c(C(F)(F)F)nc1-c1ccccc1 was read as Tb MetRS inh 0.8.
O=C(CCN1C(=O)/C(=C/c2cccc(Br)c2)SC1=S)Nc1cccnc1 was read as UPR CHOP act -1.2, XBP1 UPR activ 7.1, V-ATPase pHluor -1.3, Tb MetRS inh 0.0 and CHOP inhibitor 86.6*.
Screening O=C(CC1SC(=Nc2ccccc2)N(CCCO)C1=O)Nc1ccc(Cl)cc1 (stereo not drawn) returned UPR CHOP act -0.3, XBP1 UPR activ -2.9, V-ATPase pHluor -1.8, Tb MetRS inh 14.0* and CHOP inhibitor 26.8.
`CC1(C)Cc2ccccc2C(/C(=N\Nc2cccc(Cl)c2)C(N)=O)=N1` gave UPR CHOP act 0.4, XBP1 UPR activ -4.2, V-ATPase pHluor -2.2, Tb MetRS inh 0.3 and CHOP inhibitor 86.6*.
Screening O=S(=O)(c1ccc(Cl)cc1)N1CCN(Cc2c[nH]c3ccccc23)CC1 returned UPR CHOP act -1.1, XBP1 UPR activ 0.8, V-ATPase pHluor 5.0, Tb MetRS inh 3.2 and CHOP inhibitor 71.0*.
Cc1ccc2nc(-c3ccc(NC(=S)NC(=O)C(C)C)cc3)sc2c1 was read as UPR CHOP act 3.0, XBP1 UPR activ -2.2, V-ATPase pHluor 1.0, Tb MetRS inh -0.3 and CHOP inhibitor -56.9.
Screening COc1ccccc1-n1c(SCC(=O)N2CCCC2)nnc1-c1ccccc1 returned UPR CHOP act 0.3, XBP1 UPR activ -2.3, V-ATPase pHluor -4.5, Tb MetRS inh 0.0 and CHOP inhibitor -2.8.
`CC12C(=O)N(c3nccs3)C(=O)C1(C)C1CCC2O1` (stereo not drawn) gave Tb MetRS inh -0.1.
COCC(=O)N(C)C[C@@H]1Oc2cc(-c3ccc(F)cc3)ccc2S(=O)(=O)N([C@H](C)CO)C[C@H]1C was read as V-ATPase pHluor -2.3 and Tb MetRS inh -0.4.
For COc1ccc(Cl)cc1C(=O)NNC(=O)c1cccs1 the results were UPR CHOP act 4.6, XBP1 UPR activ 3.7, V-ATPase pHluor 2.6 and Tb MetRS inh -0.3.
Screening Cn1nc(C(C)(C)C)cc1C(=O)N1CCCCC1c1cc(C(=O)Nc2ccccc2Cl)no1 (stereo not drawn) returned Tb MetRS inh -0.5.
For O=C(CCCCC(=O)Nc1ccc(F)cc1)Nc1ccc(F)cc1 the results were UPR CHOP act -1.8, XBP1 UPR activ -2.6, V-ATPase pHluor 1.4 and Tb MetRS inh 0.3.
`CC(C)(C)c1ccc(-n2nc(C#N)c(Cl)cc2=O)cc1` gave UPR CHOP act -8.8, XBP1 UPR activ -10.0, V-ATPase pHluor 2.9, Tb MetRS inh -1.6 and CHOP inhibitor 107.7*.
`Nc1nc(-c2cccnc2)nn1C(=O)Cc1ccccc1` gave UPR CHOP act 0.1, XBP1 UPR activ -0.6, V-ATPase pHluor 4.5, Tb MetRS inh 0.4 and CHOP inhibitor 77.6*.
`CCOc1ccccc1Cn1c(=O)oc2ccc(C)cc21` gave UPR CHOP act -3.0, XBP1 UPR activ 2.6, V-ATPase pHluor 1.3, Tb MetRS inh -1.0 and CHOP inhibitor 9.7.
Screening CC1CCCN(S(=O)(=O)c2ccc(NC(=O)C3CC(=O)N(c4ccccc4)C3)cc2)C1 (stereo not drawn) returned UPR CHOP act 2.2, XBP1 UPR activ 0.3, V-ATPase pHluor 13.5* and Tb MetRS inh -0.3.
